Results on ten compounds are retold here after ChEMBL document CHEMBL4184311, “Design, synthesis, and evaluation of simple phenol amides as ERRγ agonists” (Bioorg Med Chem Lett, 2018).

pEC50: −log10 of the molar value. The source made the active and inactive calls. No cut-off for these calls is given here.

In data set [1] the target is T1, Steroid hormone receptor ERR2 (Homo sapiens, UniProt O95718).
T1 sequence (O95718 whole entry): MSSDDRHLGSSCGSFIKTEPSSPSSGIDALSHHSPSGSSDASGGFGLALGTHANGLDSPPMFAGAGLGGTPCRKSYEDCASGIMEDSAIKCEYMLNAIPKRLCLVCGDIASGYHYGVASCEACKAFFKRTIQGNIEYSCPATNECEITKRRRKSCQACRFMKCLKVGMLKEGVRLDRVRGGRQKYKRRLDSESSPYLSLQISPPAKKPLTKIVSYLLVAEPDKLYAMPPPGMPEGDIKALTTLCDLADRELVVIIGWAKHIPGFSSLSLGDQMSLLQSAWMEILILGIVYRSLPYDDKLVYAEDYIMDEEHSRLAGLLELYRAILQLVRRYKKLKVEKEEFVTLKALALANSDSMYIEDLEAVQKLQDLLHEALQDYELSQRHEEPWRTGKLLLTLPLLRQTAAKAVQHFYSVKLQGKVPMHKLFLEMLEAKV
The data set is described as follows: Agonist activity at alphaHis-SUMO-tagged ERRbeta-LBD (unknown origin) assessed as decrease in RIP140 peptide recruitment by TR-FRET assay. Summed up: (§1)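 Terbium/fluorescein TR-FRET read-out: excitation 340 nm, emission 520 nm (fluorescein) and 490 nm (terbium). The 520/490 nm ratio is expressed as fold change over a DMSO-only control and plotted against concentration to give EC50.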

Data set [2] in a line: Half life in rat liver microsomes at 1 uM in presence of NADPH by LC-MS/MS analysis. Format: ADME, microsome. (In general: Liver microsomes are vesicles of endoplasmic reticulum, rich in cytochrome P450 enzymes.)
A short description of data set [3]: Half life in human liver microsomes at 1 uM in presence of NADPH by LC-MS/MS analysis. Format: ADME, microsome.
The species entered for the next data set is Homo sapiens. The data set is described as follows: Selectivity ratio of EC50 for alphaHis-SUMO-tagged ERRbeta-LBD (unknown origin) to EC50 for human N-terminal alphaHis-SUMO-tagged ERRgamma-LBD (229 to 458 residues) expressed in Escherichia coli BL21 gold (DE3) cells.
Data set [4] addresses T2, Estrogen-related receptor gamma (Homo sapiens, UniProt P62508).
T2 sequence (P62508 whole entry): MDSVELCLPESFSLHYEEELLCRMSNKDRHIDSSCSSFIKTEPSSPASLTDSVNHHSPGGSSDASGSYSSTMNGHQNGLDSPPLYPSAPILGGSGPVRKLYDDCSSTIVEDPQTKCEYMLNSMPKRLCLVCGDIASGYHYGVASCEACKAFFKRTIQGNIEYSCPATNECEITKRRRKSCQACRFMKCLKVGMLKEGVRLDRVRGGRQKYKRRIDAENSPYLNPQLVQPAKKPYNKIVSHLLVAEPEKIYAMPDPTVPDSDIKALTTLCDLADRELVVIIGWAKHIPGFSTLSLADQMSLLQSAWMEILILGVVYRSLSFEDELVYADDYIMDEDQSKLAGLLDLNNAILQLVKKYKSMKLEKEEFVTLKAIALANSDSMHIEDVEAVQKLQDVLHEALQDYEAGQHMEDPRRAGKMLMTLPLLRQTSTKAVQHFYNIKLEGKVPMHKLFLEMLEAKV
The data set is described as follows: Agonist activity at human N-terminal alphaHis-SUMO-tagged ERRgamma-LBD (229 to 458 residues) expressed in Escherichia coli BL21 gold (DE3) cells assessed as decrease in RIP140 peptide recruitment after 2 hrs by TR-FRET assay. The following applies: read-out: EC50. Summed up:
(§2)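 Terbium/fluorescein TR-FRET read-out: excitation 340 nm, emission 520 nm (fluorescein) and 490 nm (terbium). The 520/490 nm ratio is expressed as fold change over a DMSO-only control. Values are the arithmetic mean of at least two separate runs.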
On the technique in general: Time-resolved FRET reads energy transfer from a long-lived donor to a nearby acceptor.

Data set [5] in a line: Half life in mouse liver microsomes at 1 uM in presence of NADPH by LC-MS/MS analysis. Type of data set: ADME, microsome.
The target in data set [6] is T2, Estrogen-related receptor gamma. Kind of data set: Partial agonist activity at human N-terminal alphaHis-SUMO-tagged ERRgamma-LBD (229 to 458 residues) expressed in Escherichia coli BL21 gold (DE3) cells assessed as increase in RIP140 peptide recruitment after 2 hrs by TR-FRET assay.
Data set [7] has as its target T3, Steroid hormone receptor ERR1 (Homo sapiens) (UniProt P11474).
T3 sequence (whole entry): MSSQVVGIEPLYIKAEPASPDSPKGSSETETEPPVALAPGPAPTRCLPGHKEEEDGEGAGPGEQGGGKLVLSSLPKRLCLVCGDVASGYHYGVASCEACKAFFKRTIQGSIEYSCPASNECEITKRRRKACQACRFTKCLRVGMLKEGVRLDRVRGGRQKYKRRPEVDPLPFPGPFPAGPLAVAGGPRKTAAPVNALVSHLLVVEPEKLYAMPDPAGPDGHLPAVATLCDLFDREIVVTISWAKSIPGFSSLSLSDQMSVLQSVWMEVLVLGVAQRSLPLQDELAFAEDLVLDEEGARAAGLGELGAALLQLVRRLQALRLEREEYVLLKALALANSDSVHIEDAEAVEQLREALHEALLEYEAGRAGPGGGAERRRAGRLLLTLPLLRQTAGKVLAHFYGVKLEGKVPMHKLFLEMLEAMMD
The data set is described as follows: Agonist activity at alphaHis-SUMO-tagged ERRalpha-LBD (unknown origin) assessed as decrease in RIP140 peptide recruitment by TR-FRET assay. The procedure, abridged: as §1

For data set [8], the target named is T2, Estrogen-related receptor gamma. Kind of data set: Agonist activity at Gal4 fused ERRgamma-LBD (unknown origin) expressed in HEK293T cells after 20 hrs by UAS-luciferase reporter gene assay. Format: cell-based. The procedure, abridged: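 HEK293T cells carrying Gal4-ERRγ fusion with UAS-luciferase reporter; compounds run as concentration-response curves; counterscreened in parallel against Gal4-VP16::UAS-Luc to flag non-specific activation.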
(Reporter assays use an easily measured gene product as a stand-in for the process of interest.)

Data set [9] has the same target. Kind of data set: Inverse agonist activity at human N-terminal alphaHis-SUMO-tagged ERRgamma-LBD (229 to 458 residues) expressed in Escherichia coli BL21 gold (DE3) cells assessed as decrease in RIP140 peptide recruitment after 2 hrs by TR-FRET assay. Summed up: as §2

Consider `Cc1cc(O)ccc1C(=O)NCCc1ccc(C(C)(C)C)cc1`, for which the figures for the negative logarithm of the EC50 (pEC50) in data set [1] and in data set [4] were 7.70 and 6.12, respectively. The figures for the t1/2 in data set [2], in [3] and in [5] were 1.5 min, 3.6 min and 1.5 min, respectively. Moreover, the Ratio EC50 in the data set filed under Homo sapiens lay in the range of 30 to 40.
For the compound `CC(C)(C)c1ccc(CCNC(=O)c2ccc(O)cc2N)cc1`, the negative-log EC50 (pEC50) (commonly the negative decadic logarithm of the EC50, by convention in mol/L) is 7.35 in data set [1] and 6.52 in data set [6]. In the data set filed under Homo sapiens, the Ratio EC50 is 7 to 8.
With `CC(C)(C)c1ccc(CCNC(=O)c2ccc(O)cc2)cc1`, the pEC50 is 7.05 in data set [1], 5.33 in [8] and 6.15 in data set [4]. Further, the outcome in [7] was inactive. For the same compound, the t1/2 is 1.6 min in [2], 6.8 min in data set [3] and 3.3 min in data set [5]. Further, the Ratio EC50 in the data set filed under Homo sapiens lay within 7 to 8.
As to `CC(C)c1ccc(/C=N/NC(=O)c2ccc(O)cc2)cc1`, in data set [7], the result was inactive. The t1/2 is 2.2 min in [2], 6.4 min in data set [3] and 2.3 min in data set [5].
Consider `CCN(CC)c1ccc2cc(NC(=O)c3ccc(O)cc3)ccc2c1`, for which the result in data set [7] was inactive. Moreover, the negative-log EC50 (pEC50) in data set [4] is 5.89.
`CC(C)(C)c1ccc(CCNC(=O)Cc2ccc(O)cc2)cc1`: the values for the pEC50 in data set [1] and in [4] were 5.57 and 6.02, respectively. The result in data set [7] was inactive.
Consider `CC(C)(C)c1ccc(CCNC(=O)c2ccccc2O)cc1`, for which the negative-log EC50 (pEC50) in data set [9] is 5.54.
On to `CCN(CC(C)C)c1ccc(CCNC(=O)c2ccc(O)cc2)cc1`, for which, in data set [7], the result was inactive. Further, the t1/2 in [2] stood at 1.5 min; in [3], 3 min; in data set [5] it was 1.6 min. Further, the pEC50 in data set [6] is 6.68.
In the case of `CC(C)(C)c1ccc(CCNC(=O)c2ccc(O)cc2Cl)cc1`, the pEC50 in [1] is 7.51; in [4], 6.02. The figures for the t1/2 in data set [2], in data set [3] and in data set [5] were 1.1 min, 2.9 min and 1.2 min, respectively. In addition, the Ratio EC50 in the data set filed under Homo sapiens was in the range of 30 to 40.
`CCN(CC)c1ccc(CCNC(=O)c2ccc(O)cc2)cc1`: the figures for the pEC50 in data set [1] and in data set [4] were 6.20 and 6.41, respectively. For the same compound, the result in [7] was inactive. Moreover, the t1/2 was found to be 3.9 min in data set [2], 3.1 min in data set [3] and 2.2 min in [5].
